Laboratory results taken from ChEMBL document CHEMBL1909636, “Evaluation of the antiproliferative activity of diterpene isonitriles from the sponge Pseudoaxinella flava in apoptosis-sensitive and apoptosis-resistant cancer cell lines” (2011).
Active and inactive are the calls of the source. The calls are words filed in the database; no cut-off is given here.

What was measured:
PC-3 [1] = test: Growth inhibition of human PC3 cells after 72 hrs by MTT colorimetric assay; type: functional; details: PC-3, 72 h
Summary of the method: (§1)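 Cells were exposed to the compound over a range of concentrations for three days (72 h) and growth was read by MTT colorimetric assay. IC50 is the concentration that reduces global growth of the cell population by 50%.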

[2] = Growth inhibition of human U373 cells after 72 hrs by MTT colorimetric assay; type: functional, U-373MG ATCC; details: U373 MG; summary of the method: as §1
[3] = Growth inhibition of human Hs683 cells after 72 hrs by MTT colorimetric assay; type: functional; details: Hs 683, 72 h; summary of the method: as §1
A549 = test: Growth inhibition of human A549 cells after 72 hrs by MTT colorimetric assay; type: functional; details: A549, 72 h; summary of the method: as §1
LoVo = test: Growth inhibition of human LoVo cells after 72 hrs by MTT colorimetric assay; type: functional; summary of the method: as §1
SK-MEL-28 = test: Growth inhibition of human SK-MEL-28 cells after 72 hrs by MTT colorimetric assay; type: functional; details: SK-MEL-28, 72 h; summary of the method: as §1
PC-3 [4] = test: Cytostatic activity in human PC3 cells at IC50 by quantitative video microscopy analysis; type: functional, cell-based
Summary of the method: (§2)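 PC3 cells were treated for 72 h at a single concentration taken from the 72 h MTT growth assay and followed by computer-assisted phase-contrast videomicroscopy. Dead cells were scored as rounded and refringent, and cytostatic action was distinguished as inhibited proliferation without cell death. Morphology was examined at ×100 and, for high-magnification views, ×500.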

PC-3 [5] = test: Cytotoxicity against human PC3 cells assessed as cell death at IC50 by quantitative video microscopy analysis; type: functional, cell-based; summary of the method: as §2
PC-3 [6] = test: Induction of apoptosis in human PC3 cells assessed as vacuolization after 72 hrs at IC50 by quantitative video microscopy analysis; type: functional, cell-based

| Compound | GI50 (PC-3 [1]) [µM] | GI50 [2] [µM] | GI50 [3] [µM] | GI50 (A549) [µM] | GI50 (LoVo) [µM] | GI50 (SK-MEL-28) [µM] | Activity (PC-3 [4]) | Activity (PC-3 [5]) | Activity (PC-3 [6]) |
| --- | --- | --- | --- | --- | --- | --- | --- | --- | --- |
| [C-]#[N+]C(C)(C)C[C@@H]1C[C@H](C)[C@H]2CC[C@H](C)[C@@]3([N+]#[C-])CCC(=C)[C@@H]1[C@H]23 [DIISOCYANOAMPHILECTENE] | 1 | 25 | 50 | 42 | 3 | 6 | Active |  |  |
| [C-]#[N+][C@@]1(C)CC[C@H]2[C@H]3[C@@H](C(=C)CC[C@H]31)[C@H](CC(=C)C)C[C@@H]2C | 7 |  |  |  |  |  |  | Active |  |
| [C-]#[N+][C@@]1(C)CC[C@H]2[C@H]3[C@@H](C(=C)CC[C@H]31)[C@H](C=C(C)C)C[C@@H]2C | 7 |  |  |  |  |  |  | Active | Active |
| [C-]#[N+]C(C)(C)C[C@@H]1C[C@H](C)[C@H]2CC[C@](C)([N+]#[C-])[C@@H]3CCC(=C)[C@@H]1[C@H]23 | 3 | 10 | 4 | 16 | 3 | 32 | Active |  |  |
